Experiment [1] concerns HEK293. The experiment is described as follows: Dose-dependent inhibition of cAMP production stimulated by 10 nM a-MSH in HEK293 cells. In kind it is functional, cell-based. The settings on record: Homo sapiens. In short, it runs like this: (§1)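 Functional antagonism was measured as inhibition of cAMP production in HEK293 cells stably expressing human MC4R. Cells were stimulated with 10 nM α-MSH, and the test ligand was applied over a range of concentrations.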

For experiment [2], the target named is Melanocyte-stimulating hormone receptor (Homo sapiens, UniProt Q01726). The experiment is described as follows: Inhibition of [125I]NDP-MSH (radioligand) binding to human MC1R at 10 um concentration stably expressed in HEK293 cells. In kind it is cell-based. The settings on record: hek293. In short, it runs like this: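 Competition binding was run on HEK293 cells stably expressing human MC1R, with [125I]-NDP-MSH as the radioligand. The value is percent inhibition of binding with the test ligand at 10 µM.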

Experiment [3] addresses T1, Melanocortin receptor 4 (Homo sapiens, UniProt P32245). The experiment is described as follows: Stimulation of cAMP levels in the HEK293 cell line at 10 uM. In kind it is functional, cell-based. In short, it runs like this:
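Agonism was measured as cAMP levels in HEK293 cells stably expressing human MC4R. The test ligand was applied at 10 μM, and the response was expressed relative to the response to α-MSH.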
For orientation: Changes in cAMP serve as a functional read-out for many G protein-coupled receptors.

In the next experiment the target is Melanocortin receptor 5 (Homo sapiens, UniProt P33032). The experiment is described as follows: Inhibition of [125I]NDP-MSH (radioligand) binding to the human MC5R stably expressed in HEK293 cells. In kind it is cell-based. In short, it runs like this: (§2)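 Competition binding was run on HEK293 cells stably transfected with human MC1R, MC3R, MC4R or MC5R, each receptor in its own line. The radioligand was [125I]-NDP-MSH. For the MC4R values, data are the average of two to three independent measurements.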

For experiment [4], the target named is T2, Melanocortin receptor 3 (Homo sapiens, UniProt P41968). The experiment is described as follows: Inhibition of [125I]-NDP-MSH (radioligand) binding to the human MC3R stably expressed in HEK293 cells. It is filed as cell-based. In short, it runs like this:
as §2

Experiment [5] has as its target T1, Melanocortin receptor 4. The experiment is described as follows: Inhibition of [125I]NDP-MSH (radioligand) binding to the hMC4R stably expressed in HEK293 cells. In kind it is cell-based. In short, it runs like this:
as §2

Experiment [6] concerns the target T2, Melanocortin receptor 3. As to the kind of experiment: Inhibition of [125I]NDP-MSH (radioligand) binding to the human MC3R stably expressed in HEK293 cells. It is filed as cell-based. In short, it runs like this: as §2
Experiment [7] has as its target T1, Melanocortin receptor 4. The experiment is described as follows: Inhibition of [125I]-AgRP(83132) (radioligand) binding to the hMC4R stably expressed in HEK293 cells;. It is filed as cell-based. In short, it runs like this: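 Competition binding was run on HEK293 cells stably transfected with human MC4R. The radioligand was [125I]-AgRP(83–132).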
The test system of experiment [8] is HEK293. The experiment is described as follows: Dose-dependent inhibition of cAMP production stimulated by 10 nM a-MSH in HEK293 cells;. In kind it is functional, cell-based, Homo sapiens. In short, it runs like this: as §1

From ChEMBL document CHEMBL1139579, “Structure-activity relationship of a series of cyclohexylpiperidines bearing an amide side chain as antagonists of the human melanocortin-4 receptor” (Bioorg Med Chem Lett, 2005) come the findings set out here.

T1 sequence (P32245 whole entry): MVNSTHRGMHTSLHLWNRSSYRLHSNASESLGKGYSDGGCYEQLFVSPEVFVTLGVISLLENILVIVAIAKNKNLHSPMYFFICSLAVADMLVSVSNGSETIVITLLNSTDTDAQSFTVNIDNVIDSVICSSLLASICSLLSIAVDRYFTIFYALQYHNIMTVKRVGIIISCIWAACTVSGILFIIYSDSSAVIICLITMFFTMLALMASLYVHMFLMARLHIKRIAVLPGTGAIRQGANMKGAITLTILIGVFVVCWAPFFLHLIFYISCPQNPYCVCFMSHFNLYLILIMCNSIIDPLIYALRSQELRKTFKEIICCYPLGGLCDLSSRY
T2 sequence (P41968 whole entry): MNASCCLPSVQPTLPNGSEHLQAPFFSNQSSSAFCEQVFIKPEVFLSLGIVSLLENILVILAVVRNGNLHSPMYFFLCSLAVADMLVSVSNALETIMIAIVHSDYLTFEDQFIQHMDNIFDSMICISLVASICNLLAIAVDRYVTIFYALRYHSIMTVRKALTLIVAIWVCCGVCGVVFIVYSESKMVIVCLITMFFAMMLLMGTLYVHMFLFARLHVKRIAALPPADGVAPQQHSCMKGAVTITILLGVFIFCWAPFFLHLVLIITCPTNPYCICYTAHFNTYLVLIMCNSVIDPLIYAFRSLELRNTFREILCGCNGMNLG
Sequence of Melanocortin receptor 5 (P33032 whole entry): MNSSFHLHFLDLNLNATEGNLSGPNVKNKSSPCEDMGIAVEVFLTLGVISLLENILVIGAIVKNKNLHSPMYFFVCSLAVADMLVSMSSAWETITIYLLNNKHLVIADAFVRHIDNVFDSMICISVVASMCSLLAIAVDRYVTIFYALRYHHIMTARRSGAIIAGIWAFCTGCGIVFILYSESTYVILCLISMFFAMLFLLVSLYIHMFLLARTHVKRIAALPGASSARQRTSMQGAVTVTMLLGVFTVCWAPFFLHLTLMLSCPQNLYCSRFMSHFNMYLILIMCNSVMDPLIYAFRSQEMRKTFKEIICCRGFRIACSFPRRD
Sequence of Melanocyte-stimulating hormone receptor (Q01726 whole entry): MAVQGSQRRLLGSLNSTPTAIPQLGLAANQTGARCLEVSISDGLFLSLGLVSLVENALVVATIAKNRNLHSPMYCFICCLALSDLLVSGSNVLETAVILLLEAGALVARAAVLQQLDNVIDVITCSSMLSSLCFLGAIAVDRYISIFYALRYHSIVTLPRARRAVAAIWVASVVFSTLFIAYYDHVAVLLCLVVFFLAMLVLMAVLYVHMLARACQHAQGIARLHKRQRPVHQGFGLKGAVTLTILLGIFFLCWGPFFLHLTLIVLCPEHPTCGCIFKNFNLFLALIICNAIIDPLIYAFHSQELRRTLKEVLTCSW

Consider `NCCC(=O)N[C@H](Cc1ccc(Cl)cc1Cl)C(=O)N1CCN(C2(CNCCc3ccccc3)CCCCC2)CC1`, for which half-maximal inhibition with HEK293 [1] (IC50) required 430 nM. This molecule showed an Inhibition in [2] of 44%. At Melanocortin receptor 4 [3], this molecule came in with a Stimulation of 0.4%. Further, the inhibition constant (Ki) is 1200 nM on Melanocortin receptor 5, 3200 nM on Melanocortin receptor 3 [4] and 11 nM at Melanocortin receptor 4 [5].

`NCCC(=O)N[C@H](Cc1ccc(Cl)cc1Cl)C(=O)N1CCN(C2(CNCc3cccs3)CCCCC2)CC1` returned a Stimulation on Melanocortin receptor 4 [3] of 8.1%. The Ki at Melanocortin receptor 5 worked out at 1900 nM; on Melanocortin receptor 3 [6], 2400 nM; on Melanocortin receptor 4 [5], 12 nM.

With `NCCC(=O)N[C@H](Cc1ccc(Cl)cc1Cl)C(=O)N1CCN(C2(CNC(=O)Cc3ccccc3)CCCCC2)CC1`, the Inhibition in experiment [2] is 47%. Moreover, the inhibitory constant (Ki) on Melanocortin receptor 4 [7] was found to be 6.4 nM; at Melanocortin receptor 5, 920 nM; on Melanocortin receptor 3 [4], 710 nM; at Melanocortin receptor 4 [5], 8.8 nM. This molecule gave a Stimulation at Melanocortin receptor 4 [3] of 1.6%. This molecule gave an IC50 in the experiment on HEK293 [8] of 260 nM.

One may read the IC50 as the midpoint of a concentration-inhibition curve. A low value points to greater potency in that assay. A word on the Inhibition: it is the drop in the measured response relative to a control, in per cent. Higher therefore signals a strong effect. The Ki is a dissociation constant, usually derived from enzyme kinetics or from competition with a known ligand. Read a low Ki as higher affinity.
